Measurements from different studies.
Protocols differ between the studies behind these lines.
Target: Serine/threonine-protein kinase MARK2 (MARK2, Homo sapiens, UniProt Q7KZI7)

| SMILES | read-out | method | tested at | remaining binding [%] |
| --- | --- | --- | --- | --- |
| O=C(O)[C@@H]1[C@@H](Cn2nnc3ccccc3c2=O)CC[C@H]1C(=O)c1ccc(OCCC2CCOCC2)cc1 | cell-free assay | competition with immobilised ligand | 1 µM | 100 |
| CN(c1nccc(-c2cnn3ncccc23)n1)C1CC1 | binding |  | 1 µM | 100 |
| COc1cccc(CNC(=O)c2nc3scc(COCc4ccc(C(=O)O)cc4)c3c(=O)[nH]2)c1 | cell-free assay | competition with immobilised ligand | 1 µM | 100 |
| F[C@@H]1CCN(c2nccc(-c3cnn4ncccc34)n2)C1 | binding |  | 1 µM | 100 |
| C[C@H](c1ccc(F)cc1)N(Cc1cccc(C(=O)O)c1)C(=O)c1cnc2ccccc2c1 | cell-free assay | competition with immobilised ligand | 1 µM | 80 |
| O=C(c1ccc(Nc2ncc(Cl)c(-c3cc4ccccc4s3)n2)cc1)N1CCC(N2CCCC2)CC1 | binding | competition with immobilised ligand | 1 µM | 80 |
| O=C(NCC1CCOCC1)c1n[nH]cc1NC(=O)c1c(F)cccc1F | binding | competition with immobilised ligand | 1 µM | 71 |
| O=C(NCCCN1CCOCC1)c1ccc(Nc2nccc(-c3cc4ccccc4s3)n2)cc1 | binding | competition with immobilised ligand | 1 µM | 81 |
| COc1ccnn2ncc(-c3ccnc(N(C)C)n3)c12 | binding |  | 1 µM | 92 |
| COc1ccc2cc(OCC3(C(=O)O)CN(C(=O)c4ccc(F)cc4)C3)ccc2c1 | cell-free assay | competition with immobilised ligand | 1 µM | 91 |
| CC1CCCN1c1nccc(-c2cnn3ncccc23)n1 (stereo not shown) | binding |  | 1 µM | 70 |
| CO[C@@H](C)c1c(Nc2ccc([C@@H](N(C)C(=O)C3CCS(=O)(=O)CC3)C(F)(F)F)cc2)cnc2cc(Cl)nn12 | cell-free assay | competition with immobilised ligand | 1 µM | 100 |
| N[C@@H]1CCN(c2nccc(-c3cnn4ncccc34)n2)C1 | binding |  | 1 µM | 100 |
| O=S(=O)(NC1CCC(c2cc(F)ccc2F)(S(=O)(=O)c2ccc(Cl)cc2)CC1)C(F)(F)F (stereo not shown) | cell-free assay | competition with immobilised ligand | 1 µM | 100 |
| COc1cnc(Nc2cccc(S(N)(=O)=O)c2)nc1N1CCN(c2ccccc2)CC1 | binding | competition with immobilised ligand | 1 µM | 88 |
| C[C@@H](c1ccc(-n2cnc3c(N)ncnc32)cc1)N1CCc2nn(C)c(Cc3ccccc3)c2C1=O | binding | competition with immobilised ligand | 0.1 µM | 91 |
| C[C@@]1(Cc2ccc(C#N)cc2)C(=O)N(c2cc(Cl)cc(Cl)c2)c2ncc(C(=O)NC3(c4nc(C5CCC5)no4)CC3)n21 | cell-free assay | competition with immobilised ligand | 1 µM | 85 |
| Nc1ncc2c(n1)-c1c([nH]c3ccc(C#CC4CC4)cc13)CCCC2 | binding | competition with immobilised ligand | 1 µM | 94 |
| Cc1cnn2ncc(-c3ccnc(N(C)C)n3)c2c1 | binding |  | 1 µM | 100 |
| FC(F)(F)Oc1cccc(-c2cnc3ccc(-c4ccncc4)nn23)c1 | cell-free assay | competition with immobilised ligand | 5 µM | 64 |
| CN(C)c1ncc(F)c(-c2cnn3ncccc23)n1 | binding |  | 1 µM | 72 |
| O=C(c1ccc(Nc2ncc(Cl)c(-c3ccc(Cl)s3)n2)cc1)N1CCC(N2CCCC2)CC1 | binding | competition with immobilised ligand | 1 µM | 69 |
